{
  "source": "ChEMBL document CHEMBL1155165",
  "about": "“SB-431542, a transforming growth factor beta inhibitor, impairs Trypanosoma cruzi infection in cardiomyocytes and parasite cycle completion” (2007)",
  "key": {"Trypanosoma cruzi [1]": {"system": "Trypanosoma cruzi", "assay": "Antitrypanosomal activity against Trypanosoma cruzi Y in mouse cardiomyocytes assessed as number of intracellular parasites per infected cell at 10 uM after 24 hrs postinfection by Giemsa staining", "format": "functional", "in_short": "(§1)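 Primary mouse embryo cardiomyocytes were seeded at 1 × 10^5 cells/well for 24 h at 37°C in 5% CO2. Cells were pretreated for 1 h with 10 μM inhibitor or vehicle, and treatment was kept throughout. They were infected with Y strain trypomastigotes at 10:1 parasite:host. At 24, 48, 72 and 96 h postinfection cells were Bouin-fixed and Giemsa-stained. Parasites per infected cell were counted over 400 cells on two coverslips. Mean ± SD of three experiments.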"}, "Trypanosoma cruzi [2]": {"system": "Trypanosoma cruzi", "assay": "Inhibition of Trypanosoma cruzi Dm28C infection-induced Smad2 phosphorylation in mouse embryo cardiomyocytes at 10 uM by immunoblot", "format": "functional, organism-based", "in_short": "(§2)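 Mouse embryo cardiomyocytes were pretreated for 1 h with or without 10 μM inhibitor. They were then given 2 ng/ml TGF-β1 or T. cruzi Dm28c for 1 h. Cells were lysed in RIPA buffer, pH 8.0, and 20 μg lysate was run on 12% SDS-PAGE. Blots were probed for phospho-Smad2, with α-tubulin as loading control.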"}, "Trypanosoma cruzi [3]": {"system": "Trypanosoma cruzi", "assay": "Antitrypanosomal activity against Trypanosoma cruzi Y in mouse cardiomyocytes assessed as number of intracellular parasites per infected cell at 10 uM after 48 hrs postinfection by Giemsa staining", "format": "functional", "in_short": "as §1"}, "Trypanosoma cruzi [4]": {"system": "Trypanosoma cruzi", "assay": "Antitrypanosomal activity against Trypanosoma cruzi Y in mouse cardiomyocytes assessed as induction of parasite apoptosis at 10 uM after 72 hrs postinfection by TUNEL method", "format": "functional", "in_short": "(§3)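 Y strain-infected cardiomyocytes were kept with or without 10 μM inhibitor, grown on coverslips. They were fixed in 4% paraformaldehyde for 20 min at 4°C and permeabilized with 0.1% Triton X-100 in 0.1% sodium citrate for 2 min at 4°C. TUNEL labelling ran 60 min at 37°C, followed by DAPI counterstain. The percentage of TUNEL-positive parasites was scored at 72 and 96 h postinfection by epifluorescence.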"}, "Trypanosoma cruzi [5]": {"system": "Trypanosoma cruzi", "assay": "Antitrypanosomal activity against Trypanosoma cruzi Y in mouse cardiomyocytes assessed as induction of parasite apoptosis at 10 uM after 96 hrs postinfection by TUNEL method", "format": "functional", "in_short": "as §3"}, "Cardiomyocyte": {"system": "Cardiomyocyte", "assay": "Inhibition of TGF-beta-1-induced Smad2 phosphorylation in mouse embryo cardiomyocytes at 10 uM by immunoblot", "format": "functional, cell-based", "in_short": "as §2"}, "Trypanosoma cruzi [6]": {"system": "Trypanosoma cruzi", "assay": "Inhibition of invasion of Trypanosoma cruzi Dm28C in mouse embryo cardiomyocytes assessed as pathogen infection at 10 uM for 1 hr measured at 4 hrs postinfection", "format": "functional, organism-based", "in_short": "(§4)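 Mouse embryo cardiomyocytes were pretreated for 1 h with 10 μM inhibitor or left untreated. They were infected with Dm28c or Y strain trypomastigotes at 10:1 parasite:host. Cells were fixed at 4 h postinfection and Giemsa-stained. The percentage of infected cells was counted over 400 cells per slide on two coverslips. Control and treated cells were compared by t test.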"}, "Trypanosoma cruzi [7]": {"system": "Trypanosoma cruzi", "assay": "Antitrypanosomal activity against Trypanosoma cruzi Y in mouse cardiomyocytes assessed as number of intracellular parasites per infected cell at 10 uM after 96 hrs postinfection by Giemsa staining", "format": "functional", "in_short": "as §1"}, "Trypanosoma cruzi [8]": {"system": "Trypanosoma cruzi", "assay": "Antitrypanosomal activity against Trypanosoma cruzi Y in mouse cardiomyocytes assessed as inhibition of trypomastigote release at 10 uM after 96 hrs", "format": "functional, organism-based", "in_short": "(§5)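 Cardiomyocytes were infected with Y strain trypomastigotes (10:1 parasite:host) and kept with or without 10 μM inhibitor throughout. Parasites released at 96 h postinfection were counted and reported as 10^4. Trypomastigotes were scored separately from nontrypomastigote forms (amastigotes plus epimastigote-like forms).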"}, "Trypanosoma cruzi [9]": {"system": "Trypanosoma cruzi", "assay": "Antitrypanosomal activity against Trypanosoma cruzi Y in mouse cardiomyocytes assessed as reduction of intracellular amastigotes at 10 uM by Giemsa staining", "format": "functional, organism-based", "in_short": "as §1"}, "Trypanosoma cruzi [10]": {"system": "Trypanosoma cruzi", "assay": "Antitrypanosomal activity against Trypanosoma cruzi Y in mouse cardiomyocytes assessed as number of nontrypomastigote release at 10 uM after 96 hrs", "format": "functional", "in_short": "as §5"}, "Trypanosoma cruzi [11]": {"system": "Trypanosoma cruzi", "assay": "Antitrypanosomal activity against Trypanosoma cruzi Y in mouse cardiomyocytes assessed as number of trypomastigote release at 10 uM after 96 hrs", "format": "functional", "in_short": "as §5"}, "Trypanosoma cruzi [12]": {"system": "Trypanosoma cruzi", "assay": "Antitrypanosomal activity against Trypanosoma cruzi Y in mouse cardiomyocytes assessed as number of intracellular parasites per infected cell at 10 uM after 72 hrs postinfection by Giemsa staining", "format": "functional", "in_short": "as §1"}, "C32": {"system": "C32", "assay": "Inhibition of TGFbeta signaling in mink C32 cells at 10 uM by luciferase based assay", "format": "functional, cell-based", "settings": "Neovison vison", "in_short": "(§6)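 C32 cells are Mv1Lu mink lung cells stably carrying a PAI promoter-luciferase reporter. Cells were plated at 1 × 10^5/well in 5% FCS and switched to 0.1% FCS after 3 h. They were stimulated with TGF-β1 2 ng/ml or live Y strain trypomastigotes, 1 × 10^6 to 4 × 10^6 parasites, with or without 10 μM inhibitor. Luciferase (RLU) was read after 20 h. Mean ± SD of three experiments.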"}, "Trypanosoma cruzi [13]": {"system": "Trypanosoma cruzi", "assay": "Inhibition of invasion of Trypanosoma cruzi Y in mouse embryo cardiomyocytes assessed as pathogen infection at 10 uM for 1 hr measured at 4 hrs postinfection", "format": "functional, organism-based", "in_short": "as §4"}, "Trypanosoma cruzi [14]": {"system": "Trypanosoma cruzi", "assay": "Inhibition of Trypanosoma cruzi Y infection-induced TGFbeta signaling in mink C32 cells at 10 uM by luciferase based assay", "format": "functional, organism-based", "in_short": "as §6"}},
  "note": "Active and inactive are the calls of the source. The rule behind the calls is not given here.",
  "data": [
    {"compound": "NC(=O)c1ccc(-c2nc(-c3ccccn3)c(-c3ccc4c(c3)OCO4)[nH]2)cc1", "note": "[SB-431542]", "values": [
      {"measurement": "Activity", "setting": "Trypanosoma cruzi [1]", "result": 1.4},
      {"measurement": "Activity", "setting": "Trypanosoma cruzi [2]", "result": "Active"},
      {"measurement": "Activity", "setting": "Trypanosoma cruzi [3]", "result": 4.4},
      {"measurement": "Activity", "setting": "Trypanosoma cruzi [4]", "result": 47.9, "unit": "%"},
      {"measurement": "Activity", "setting": "Trypanosoma cruzi [5]", "result": 26.5, "unit": "%"},
      {"measurement": "Activity", "setting": "Cardiomyocyte", "result": "Active"},
      {"measurement": "Activity", "setting": "Trypanosoma cruzi [6]", "result": "Active"},
      {"measurement": "Activity", "setting": "Trypanosoma cruzi [7]", "result": 58},
      {"measurement": "Activity", "setting": "Trypanosoma cruzi [8]", "result": "Active"},
      {"measurement": "Activity", "setting": "Trypanosoma cruzi [9]", "result": "Active"},
      {"measurement": "Activity", "setting": "Trypanosoma cruzi [10]", "result": 53},
      {"measurement": "Activity", "setting": "Trypanosoma cruzi [11]", "result": 19},
      {"measurement": "Activity", "setting": "Trypanosoma cruzi [12]", "result": 38},
      {"measurement": "Activity", "setting": "C32", "result": "Active"},
      {"measurement": "Activity", "setting": "Trypanosoma cruzi [13]", "result": "Active"},
      {"measurement": "Activity", "setting": "Trypanosoma cruzi [14]", "result": "Active"}
    ]}
  ]
}
